The values below come from ChEMBL document CHEMBL2034938, “Convenient synthesis of novel geiparvarin analogs with potential anti-cancer activity via click chemistry” (Eur J Med Chem, 2012).

Test [1] in a line: Cytotoxicity against human L02 cells by after 48 hrs by MTT assay. As to conditions: L02, 48 h. In kind it is cell-based. The essentials:
(§1)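 MTT assay; cell lines obtained from Shanghai Institute of Biological Sciences, CAS. Compounds in DMSO stock (10 g/L), diluted in medium just before use. Cells seeded at 8000/well; compound added 24 h later, in duplicate. After 48 h at 37 °C, 5% CO₂, MTT (5 mg/mL in PBS) added for 4 h. Formazan dissolved in DMSO; absorbance read at 570 nm. IC50 taken as the concentration giving 50% growth inhibition.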
A general note: Tetrazolium assays rely on reduction of a dye to a coloured formazan, in cell work by metabolically active cells.

The test system of test [2] is A549. Briefly: Cytotoxicity against human A549 cells by after 48 hrs by MTT assay. In kind it is functional, cell-based. The note with it: A549, 48 h. The essentials: as §1
A further test deals with HeLa. As to the kind of experiment: Cytotoxicity against human HeLa cells by after 48 hrs by MTT assay. Format: functional, cell-based. The essentials:
as §1

Test [3] can be described thus: Cytotoxicity against human QGY7701 cells by after 48 hrs by MTT assay. In kind it is functional, cell-based. As to conditions: QGY7701, 48 h. The essentials:
as §1

The subject of a further test is SW480. As to the kind of experiment: Cytotoxicity against human SW480 cells by after 48 hrs by MTT assay. Format: functional, cell-based. As to conditions: SW480, 48 h. The essentials:
as §1

Another test concerns SGC-7901. Briefly: Cytotoxicity against human SGC7901 cells by after 48 hrs by MTT assay. In kind it is functional, cell-based. As to conditions: SGC-7901, 48 h. The method in brief:
as §1

The next test deals with MDA-MB-231. As to the kind of experiment: Cytotoxicity against human MDA-MB-231 cells by after 48 hrs by MTT assay. As to conditions: MDA-MB-231, 48 h. Format: functional, cell-based. The essentials:
as §1

Test [4] relates to A549. As to the kind of experiment: Induction of apoptosis in human A549 cells assessed as viable cells at 1 uM after 48 hrs by annexinV/propidium iodide staining-based flow cytometric analysis ( Rvb = 95.96%). Format: functional. The note with it: A549, 48 h, read-out: Activity.
Test [5] has as its system A549. Briefly: Induction of apoptosis in human A549 cells assessed as early apoptotic cells at 1 uM after 48 hrs by annexinV/propidium iodide staining-based flow cytometric analysis ( Rvb = 0.15%). Format: functional. For orientation: Flow cytometry measures light scatter and fluorescence of single cells or particles in a stream.
Test [6] has as its system A549. Briefly: Induction of apoptosis in human A549 cells assessed as late apoptotic cells at 1 uM after 48 hrs by annexinV/propidium iodide staining-based flow cytometric analysis (reference value: 0.16%). Format: functional.
The test system of test [7] is A549. As to the kind of experiment: Induction of apoptosis in human A549 cells assessed as viable cells at 2 uM after 48 hrs by annexinV/propidium iodide staining-based flow cytometric analysis ( Rvb = 95.96%). Format: functional. As to conditions: A549, 48 h, read-out: Activity.
Test [8] deals with A549. As to the kind of experiment: Induction of apoptosis in human A549 cells assessed as early apoptotic cells at 2 uM after 48 hrs by annexinV/propidium iodide staining-based flow cytometric analysis ( Rvb = 0.15%). Format: functional.
In test [9] the test system is A549. As to the kind of experiment: Induction of apoptosis in human A549 cells assessed as late apoptotic cells at 2 uM after 48 hrs by annexinV/propidium iodide staining-based flow cytometric analysis (reference value: 0.16%). Format: functional.
Test [10] relates to A549. Briefly: Induction of apoptosis in human A549 cells assessed as viable cells at 4 uM after 48 hrs by annexinV/propidium iodide staining-based flow cytometric analysis ( Rvb = 95.96%). In kind it is functional. The note with it: A549, 48 h, read-out: Activity.
The subject of test [11] is A549. As to the kind of experiment: Induction of apoptosis in human A549 cells assessed as early apoptotic cells at 4 uM after 48 hrs by annexinV/propidium iodide staining-based flow cytometric analysis ( Rvb = 0.15%). Format: functional.
The subject of test [12] is A549. Briefly: Induction of apoptosis in human A549 cells assessed as late apoptotic cells at 4 uM after 48 hrs by annexinV/propidium iodide staining-based flow cytometric analysis (reference value: 0.16%). In kind it is functional.
The test system of test [13] is A549. Briefly: Induction of apoptosis in human A549 cells assessed as viable cells at 8 uM after 48 hrs by annexinV/propidium iodide staining-based flow cytometric analysis ( Rvb = 95.96%). Format: functional. The note with it: A549, 48 h, read-out: Activity.
In test [14] the test system is A549. Briefly: Induction of apoptosis in human A549 cells assessed as early apoptotic cells at 8 uM after 48 hrs by annexinV/propidium iodide staining-based flow cytometric analysis ( Rvb = 0.15%). Format: functional.
In test [15] the test system is A549. Briefly: Induction of apoptosis in human A549 cells assessed as late apoptotic cells at 8 uM after 48 hrs by annexinV/propidium iodide staining-based flow cytometric analysis (reference value: 0.16%). In kind it is functional.
Test [16] has as its system A549. As to the kind of experiment: Induction of apoptosis in human A549 cells after 48 hrs by annexinV/propidium iodide staining-based flow cytometric analysis. Format: functional, cell-based.
In test [17] the test system is A549. Briefly: Induction of apoptosis in human A549 cells assessed as necrotic cells at 2 uM after 48 hrs by annexinV/propidium iodide staining-based flow cytometric analysis (reference value: 3.72%). As to conditions: A549, 48 h.
Test [18] concerns A549. As to the kind of experiment: Induction of apoptosis in human A549 cells assessed as necrotic cells at 4 uM after 48 hrs by annexinV/propidium iodide staining-based flow cytometric analysis (reference value: 3.72%). The note with it: A549, 48 h.
Test [19] has as its system A549. As to the kind of experiment: Induction of apoptosis in human A549 cells assessed as necrotic cells at 8 uM after 48 hrs by annexinV/propidium iodide staining-based flow cytometric analysis (reference value: 3.72%). The note with it: A549, 48 h.

What is called IC50 is the concentration that gives 50% inhibition. A low value points to greater potency in that assay. Take `O=c1ccoc2cc(OCc3cn(Cc4ccc(Cl)cc4Cl)nn3)ccc12`: the IC50 was over 300 µM in test [1]; 5.26 µM with A549 [2]; 80.6 µM in the test with HeLa; 13.3 µM in [3]; over 100 µM in the test with SW480; over 100 µM in the test with SGC-7901. In addition, in the test on MDA-MB-231, the IC50 was over 100 µM. For the same compound, the viability at 1 µM in the test with A549 [4] turned out to be 88.4%. The Activity with A549 [5] is given as 7.13%; in the test with A549 [6], 2.31%; with A549 [8], 17.62%; in the test with A549 [9], 3.56%; with A549 [11], 28.45%; in the test on A549 [12], 3.55%. Further, the Activity in the test on A549 [14] is 29.73%; with A549 [15], 3.33%; with A549 [16] it was “Dose-dependent effect”. In the test on A549 [7], the viability at 2 µM is 76.4%. Further, in the test on A549 [10], the viability at 4 µM was 65.8%. For the same compound, in the test with A549 [13], the viability at 8 µM turned out to be 65.3%. The necrotic cells at 2 µM with A549 [17] was 2.42%. For the same compound, in the test with A549 [18], the necrotic cells at 4 µM came to 2.19%. Moreover, in the test on A549 [19], the necrotic cells at 8 µM is 1.64%.
With `C/C(=C\COc1ccc2ccc(=O)oc2c1)C1=CC(=O)C(C)(C)O1` [GEIPARVARIN], the IC50 in [1] is over 300 µM; with A549 [2], 18 µM; in the test on HeLa, 9.09 µM; in [3], 17.7 µM; with SW480 it was 20.3 µM; with SGC-7901 it was 7.59 µM. The compound also showed an IC50 in the test with MDA-MB-231 of 9.88 µM. For the same compound, the viability at 1 µM with A549 [4] came to 90.7%. In addition, the Activity in the test on A549 [5] came out at 6.19%; with A549 [6], 1.32%; in the test on A549 [8] it was 11.51%; with A549 [9], 5.25%; in the test on A549 [11], 18.87%; in the test with A549 [12], 4.27%. Further, the Activity in the test on A549 [14] stood at 25.25%; in the test on A549 [15] it was 3.56%. The viability at 2 µM in the test with A549 [7] came out at 77%. Also, the viability at 4 µM in the test on A549 [10] stood at 71.7%. Besides, the viability at 8 µM in the test on A549 [13] worked out at 65.3%. Moreover, in the test with A549 [17], the necrotic cells at 2 µM was 4.26%. Further, in the test with A549 [18], the necrotic cells at 4 µM is 5.13%. Besides, the necrotic cells at 8 µM in the test with A549 [19] was 5.87%.
